Assay results pooled from the literature.
Observed: cell growth or viability

Structure (SMILES) | cell line | method | time | notes | endpoint | result
CCOP(=O)(OCC)[C@@H]1C[C@@H](n2cc(-c3nccn3C)nn2)ON1C | HEL | – | 72 h | – | CC50 | > 100 µM
COc1ccc(-n2cc(CN3CCN(C(=O)c4c(C)nc5ccc(Cl)cn45)CC3)nn2)c([N+](=O)[O-])c1 | HeLa | resazurin | – | – | CC50 | > 100 µM
CCOP(=O)(OCC)[C@@H]1C[C@H](n2cc(C(=O)OC)nn2)ON1C (relative stereo) | HEL | – | 72 h | – | CC50 | > 100 µM
COc1ccc(NS(=O)(=O)c2ccc(N(C)C=O)cc2)cn1 | HeLa | XTT | 72 h | – | IC50 | > 100 µM
Cc1nc2ccc(Cl)cn2c1C(=O)N1CCN(Cc2cn(-c3ccccc3)nn2)CC1 | HeLa | resazurin | – | – | CC50 | > 100 µM
COC(=O)c1cc(N)cc(NS(=O)(=O)c2ccc(OC)cc2)c1 | HeLa | XTT | 72 h | – | IC50 | 20 µM
Nc1nc2c(ncn2COCCO)c(=O)[nH]1 | HEL | – | 72 h | – | CC50 | > 440 µM
CCOP(=O)(OCC)[C@@H]1C[C@@H](n2cc(-c3ccccn3)nn2)ON1C (racemic) | HeLa | – | 72 h | – | CC50 | > 250 µM
COc1ccc(S(=O)(=O)Nc2cc(OC)c(NC(=O)CCl)cc2OC)cc1 | HeLa | XTT | 72 h | – | IC50 | 2.4 µM
COc1ccc(-n2cc(CN3CCN(C(=O)c4c(C)nc5cc(C)ccn45)CC3)nn2)c([N+](=O)[O-])c1 | HeLa | resazurin | – | – | CC50 | > 100 µM
COc1cc(N)c(NS(=O)(=O)c2ccc(N(C)C)cc2)cc1OC | HeLa | XTT | 72 h | – | IC50 | > 100 µM
Cc1nc2ccc(Cl)cn2c1C(=O)N1CCN(Cc2cn(-c3cccc(Cl)c3)nn2)CC1 | HeLa | resazurin | – | – | CC50 | > 100 µM
C=CC1=C(C)c2cc3[nH]c(cc4nc(cc5[nH]c(cc1n2)c(C)c5CCC(=O)O)C(CCC(=O)O)=C4C)c(C)c3C=C | RPE-1 | resazurin | 4 h | dark | IC50 | > 100 µM
